Assay outcomes deposited in PubChem by several laboratories.
Hits are enriched below; roughly 4% of the tested compounds scored in any of these assays.
hERG rescue: hERG (human) protection from proarrhythmic block; AID 1511; actives 0.51% (n = 310,000); activation (rescue from dofetilide block), less the hit threshold, % at 10 µM; CHO-hERG, FluxOR thallium flux, dofetilide IC70 present; Q12809;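 active = activation above the mean of controls blocked by dofetilide plus 5 SD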;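 note: thallium influx through hERG after potassium depolarization seen as dye fluorescence rise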
PHOSPHO1 inh: PHOSPHO1 (human) inhibition | recombinant PHOSPHO1, absorbance phosphatase assay | inhibition, % at 13.3 µM | Q8TCT1 | actives 1.1% (n = 290,000) | AID 1565; in the data active = inhibition above about 60%
Target sequence (Q8TCT1 whole entry, looked up): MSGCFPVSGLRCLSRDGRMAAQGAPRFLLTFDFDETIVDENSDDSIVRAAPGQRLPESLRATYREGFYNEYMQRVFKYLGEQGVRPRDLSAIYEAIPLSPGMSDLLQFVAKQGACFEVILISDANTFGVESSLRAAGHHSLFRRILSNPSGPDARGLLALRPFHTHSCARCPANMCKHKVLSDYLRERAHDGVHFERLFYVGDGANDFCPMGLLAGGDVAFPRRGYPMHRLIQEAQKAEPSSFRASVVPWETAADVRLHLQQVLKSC
KCNK9 inh: inhibitors of human KCNK9 two-pore domain potassium channel; Q9NPC2; HEK293 KCNK9, FluxOR thallium flux fluorescence; stronger effect = lower value; B-score at 10 µM; actives 1.2% (n = 310,000); AID 488922;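 active = ratio B-score over 3 SD below the library mean, with starting fluorescence within 5 SD of its mean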;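 note: negative B-score means less thallium flux so channel inhibition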
KCNK3 inh: human KCNK3 channel inhibition, primary screen | O14649 | CHO-KCNK3 thallium flux, FluxOR fluorescence; stronger effect = lower value | B-score at 10 µM | actives 0.84% (n = 340,000) | AID 602410;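 active = B-score under library mean minus 4 SD, starting fluorescence ratio at most library mean plus 5 SD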;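 note: more negative B-score means stronger inhibition of thallium flux through KCNK3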
Target sequence (O14649 whole entry, looked up): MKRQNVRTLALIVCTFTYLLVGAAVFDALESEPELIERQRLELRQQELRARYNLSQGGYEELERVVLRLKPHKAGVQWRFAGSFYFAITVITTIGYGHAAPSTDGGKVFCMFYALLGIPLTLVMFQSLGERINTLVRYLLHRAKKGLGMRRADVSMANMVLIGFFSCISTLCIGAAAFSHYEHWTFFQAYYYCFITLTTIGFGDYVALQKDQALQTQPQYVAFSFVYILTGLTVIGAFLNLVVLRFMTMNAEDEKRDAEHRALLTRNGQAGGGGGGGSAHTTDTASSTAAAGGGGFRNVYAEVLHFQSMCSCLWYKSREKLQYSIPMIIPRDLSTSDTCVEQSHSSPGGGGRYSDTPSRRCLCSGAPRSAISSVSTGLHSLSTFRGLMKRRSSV
KCNQ1 pot: potentiates or activates the human KCNQ1 potassium channel; P51787; CHO-K1 KCNQ1, thallium flux FluxOR fluorescence; stronger effect = higher value; B-score at 10 µM; actives 0.35% (n = 310,000);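 active = fluorescence ratio B-score, a plate-corrected score, at least three library SD, with initial intensity B-score within 5 SD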
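Test system: CHO-K1 cells stably expressing KCNQ1 / Medium: assay buffer / Also added: depolarizing K+/Tl+ stimulus, K2SO4 and Tl2SO4 each 12.5 mM in 5x stock / Incubation: 90 min dye loading and 20 min compound exposure, both at room temperature / Signal: thallium influx via FluxOR fluorescence, kinetic imaging / Evaluation: B score of baseline-normalized fluorescence ratio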
KCNQ1 inh: blocks the human KCNQ1 potassium channel; CHO-K1 KCNQ1, FluxOR thallium flux fluorescence; stronger effect = higher value; B-score at 10 µM; actives 1.3% (n = 310,000);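 active = compounds whose thallium flux B-score, printed positive for inhibition, exceeds three library SD while starting fluorescence stays within three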;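 note: channel opened by potassium depolarization with thallium stimulus after 20 min compound exposure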
KCNQ1 inh valid: human KCNQ1 channel inhibition, validation assay | shares compounds with KCNQ1 inh | KCNQ1 cell line, FluxOR thallium flux fluorescence | inhibition, % at 10 µM | actives 93% (n = 1,600) | AID 588353;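 active = primary screen active, with duplicate mean exceeding buffer control mean plus 3 SD of buffer wells, cut at about 28% in these data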;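 note: 0% = buffer control ratio and 100% = XE991 inhibitor control ratio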
CHO Tl flux: activity in parental CHO cells lacking KCNQ1 | shares compounds with KCNQ1 inh | parental CHO-K1, FluxOR thallium flux fluorescence ratio; stronger effect = lower value; zero means no signal rise above baseline | fluorescence ratio (Tl flux) at 10 µM | actives 21% (n = 1,600);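 active = mean of duplicate thallium-flux fluorescence ratios in parental host cells more than 5 SD below the buffer control mean, cut at about 0.38 in these data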;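 note: ratio is peak minus minimum fluorescence divided by baseline fluorescence; actives read low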
KCNQ2 spec: KCNQ1 inhibitor that also blocks rat KCNQ2 channel; AID 651746; inhibition, % at 10 µM; shares compounds with KCNQ1 inh; KCNQ2 cells, FluxOR thallium flux fluorescence; actives 71% (n = 1,600);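 active = mean percent inhibition of the KCNQ2 thallium signal more than 5 SD above the buffer-only control wells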;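 note: KCNQ2 expressed in CHO cells; 0% = buffer control wells and 100% = XE-991 inhibitor control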
KCNQ1 KCNE1 spec: human KCNQ1/KCNE1 inhibition in KCNQ1 specificity screen | actives 77% (n = 1,600) | inhibition, % at 10 µM | KCNQ1/KCNE1 cells, FluxOR thallium flux fluorescence | shares compounds with KCNQ1 inh;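 active = mean percent inhibition of duplicate wells above the buffer-only control mean plus 3 SD of those controls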;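 note: 0% = buffer only wells and 100% = XE-991 inhibitor control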
* hit, by the source's call; i = inactive; · = not tested or not shown; + = active, no number.

SMILES	hERG rescue	PHOSPHO1 inh	KCNK9 inh	KCNK3 inh	KCNQ1 pot	KCNQ1 inh	others
O=C(COc1ccc2ccc(=O)oc2c1)N1C[C@H]2C[C@@H](C1)c1cccc(=O)n1C2	-5.3	-2.1	i	i	i	i
CC1=NN(c2ccccc2)C(=O)/C1=C/c1c(O)[nH]c(=S)[nH]c1=O	-4.1	86.0*	i	i	i	i
N#CCCn1cc(C(=O)Nc2ccc(F)cc2)c(-c2ccccc2)n1	-8.8	·	i	i	i	i
COC(=O)C1=C(c2ccc(S(C)(=O)=O)cc2)C[C@@H]2CC[C@H]1N2C(=O)NC1CCCCC1	5.8*	·	i	i	i	i
CC1CCCC(C)N1/N=C/c1c[nH]c2ccc(Br)cc12 (stereo not given)	-15.4	1.1	i	i	i	6*
Cc1cccc(CCNCc2cc3cccc(C)c3[nH]c2=O)c1	-3.2	23.9	i	i	i	i
CCCCCCn1c(=O)c(C(=O)Nc2ncccc2O)c(O)c2ccccc21	-5.7	8.5	i	i	i	7*	KCNQ1 inh valid=58.5*;CHO Tl flux=0.43;KCNQ2 spec=62.0%*;KCNQ1 KCNE1 spec=50.0%*
CN(C)C(=S)SSC(=S)N(C)C	-40.9	55.5	i	i	i	16*	KCNQ1 inh valid=0.0;CHO Tl flux=0.552;KCNQ2 spec=i;KCNQ1 KCNE1 spec=i
CN1CCC(c2c[nH]c3ccc(O)cc23)CC1	·	·	·	i	·	·
Nc1ccc2ccc3cccc[n+]3c2c1	-43.9	20.1	i	i	i	24*	KCNQ1 inh valid=+;CHO Tl flux=0.0075*;KCNQ2 spec=i;KCNQ1 KCNE1 spec=i
O=[N+]([O-])c1ccc(Cl)c(Cl)c1Cl	·	·	·	i	·	·
O=[N+]([O-])c1cc(F)c(N2CCCCC2)cc1Br	-17.2	13.9	i	i	i	i
CC1OC(OC2C=C3CCC4C(CCC5(C)C(c6ccc(=O)oc6)CCC45O)C3(C)CC2)C(O)C(OC2OC(CO)C(O)C(O)C2O)C1O (stereo not given)	·	·	·	i	·	·
CC(=O)NC1C(OC(=O)Cc2ccccc2)OC(COC(C)=O)C(OC(C)=O)C1OC(C)=O (stereo not given)	-12.0	17.9	i	i	i	i
O=c1cccc2n1C[C@@H]1C[C@@H]2CN(CC(O)c2ccc([N+](=O)[O-])cc2)C1 (stereo not given in full)	-7.7	40.4	i	i	i	i
CC(Cc1ccsc1)NCc1cn[nH]c1-c1ccc(F)cc1F (stereo not given)	-11.2	39.8	i	i	i	i
CCOc1ccccc1CNCCc1ccc2c(c1)OCO2	-8.5	19.0	i	i	i	i
CCCCCn1c(=O)c(C(=O)NCc2ccncc2)c(O)c2ccccc21	-6.3	12.5	-7.94*	i	i	8*
COc1ccc(NC(=S)NC(NC(=O)CF)C(Cl)(Cl)Cl)cc1[N+](=O)[O-] (stereo not given)	-26.5	-11.8	i	i	i	i
Cc1ccc(N2C(=O)NC(=O)/C(=C\c3cccn3C(C)(C)C)C2=O)cc1	-7.7	60.0*	i	i	i	i
CCOc1ccc([N+](=O)[O-])cc1CNCCc1ccccc1	-23.9	13.1	i	i	i	i
O=C(CSC1c2ccccc2-c2ccccc21)N/N=C/c1ccccc1O	-12.3	1.7	i	i	i	9*
Nc1ccccc1C(=O)OCC(=O)N1CCc2ccccc21	-3.2	16.8	i	i	i	i
COC(=O)C1=C(c2ccc(OC(F)(F)F)cc2)C[C@@H]2CC[C@H]1N2C(=O)NC1CC1	·	·	·	i	·	·
CSc1ccccc1C(=O)C1CCCN(Cc2ccccn2)C1 (stereo not given)	-9.4	31.1	i	i	i	i
SMILES	hERG rescue	PHOSPHO1 inh	KCNK9 inh	KCNK3 inh	KCNQ1 pot	KCNQ1 inh	others
CC1(C)OC(c2ccccc2)=C/C(=C/C=C2C(=O)NC(=S)NC2=O)O1	-17.8	24.9	i	·	i	15*	KCNQ1 inh valid=82.0*;CHO Tl flux=0.341*;KCNQ2 spec=i;KCNQ1 KCNE1 spec=i
O=C(c1ccc(-c2ccccc2)c(F)c1)C1CCCN(CCO)C1 (stereo not given)	-12.6	60.1*	i	i	i	i
O=c1[nH]c(O)c(N=Nc2cccc(S(=O)(=O)N3CCOCC3)c2)c(=O)[nH]1	-5.1	60.0*	i	i	i	i
CCOc1ccccc1CN1C2CCC1CC(c1ccc(C)cc1)C2 (stereo not given)	-12.0	2.8	i	i	i	12*
CCCCn1c(=O)c(C(=O)Nc2ccc(C)cn2)c(O)c2ccccc21	-6.4	14.9	-7.7*	i	i	i
CC[C@H]1C2C[C@H]3[C@@H]4N(C)c5ccccc5C45C[C@H](C2[C@H]5O)N3[C@@H]1O (stereo not given in full)	·	·	·	i	·	·
C[n+]1c(-c2ccccc2)c2cc(N)ccc2c2ccc(N)cc21	-10.1	25.4	i	i	i	i
O=C1NC(=O)C(CCc2ccncc2)(CCc2ccncc2)C(=O)N1CCc1ccccc1	-3.9	62.8*	i	i	i	i
O=c1c2cc(Br)ccc2[nH]c(=S)n1-c1ccccc1	37.3*	-87.0	i	i	i	i
CCCCCCn1c(=O)c(C(=O)Nc2cnccn2)c(O)c2ccccc21	-12.5	18.3	i	i	i	9*	KCNQ1 inh valid=43.5*;CHO Tl flux=0.499;KCNQ2 spec=i;KCNQ1 KCNE1 spec=i
c1ccc(CC(NCc2ccco2)c2ccccc2)cc1 (stereo not given)	-15.2	16.2	i	i	i	6*
Cc1cc(=O)oc2c(C)c(OCC(=O)N3C[C@H]4C[C@@H](C3)c3cccc(=O)n3C4)ccc12	-7.8	13.5	i	i	i	i
c1ccc(P(c2ccccc2)c2ccccn2)cc1	-1.7	28.1	i	i	i	i
CCC(=O)c1ccc(OCC(=O)N2CCN(CC(=O)Nc3ccccc3C(F)(F)F)CC2)cc1	·	·	·	i	·	·
C[n+]1ccc(-c2ccncc2)cc1	-1.1	91.7*	i	i	i	i
O=c1cc(C(F)(F)F)c2cc3c4c(c2o1)CCCN4CCC3	-15.8	7.2	i	i	i	37*	KCNQ1 inh valid=+;CHO Tl flux=0.0225*;KCNQ2 spec=i;KCNQ1 KCNE1 spec=i
O=C(Nc1ccc(Br)cc1)N1C[C@H]2C[C@@H](C1)c1cccc(=O)n1C2	-7.0	18.2	i	i	i	14*
CCOC(=O)C1CCN(C(C)C(=O)c2c[nH]c3ccccc23)CC1 (stereo not given)	-1.8	19.5	i	i	i	i
